{
  "source": "paper PMC8458982",
  "about": "(The Journal of Biological Chemistry, 2021)",
  "key": {"mTRPC6^N701Q": {"target": "mTRPC6^N701Q (Mus musculus, UniProt Q61143, N701Q)", "sequence (Q61143 whole entry N701Q)": "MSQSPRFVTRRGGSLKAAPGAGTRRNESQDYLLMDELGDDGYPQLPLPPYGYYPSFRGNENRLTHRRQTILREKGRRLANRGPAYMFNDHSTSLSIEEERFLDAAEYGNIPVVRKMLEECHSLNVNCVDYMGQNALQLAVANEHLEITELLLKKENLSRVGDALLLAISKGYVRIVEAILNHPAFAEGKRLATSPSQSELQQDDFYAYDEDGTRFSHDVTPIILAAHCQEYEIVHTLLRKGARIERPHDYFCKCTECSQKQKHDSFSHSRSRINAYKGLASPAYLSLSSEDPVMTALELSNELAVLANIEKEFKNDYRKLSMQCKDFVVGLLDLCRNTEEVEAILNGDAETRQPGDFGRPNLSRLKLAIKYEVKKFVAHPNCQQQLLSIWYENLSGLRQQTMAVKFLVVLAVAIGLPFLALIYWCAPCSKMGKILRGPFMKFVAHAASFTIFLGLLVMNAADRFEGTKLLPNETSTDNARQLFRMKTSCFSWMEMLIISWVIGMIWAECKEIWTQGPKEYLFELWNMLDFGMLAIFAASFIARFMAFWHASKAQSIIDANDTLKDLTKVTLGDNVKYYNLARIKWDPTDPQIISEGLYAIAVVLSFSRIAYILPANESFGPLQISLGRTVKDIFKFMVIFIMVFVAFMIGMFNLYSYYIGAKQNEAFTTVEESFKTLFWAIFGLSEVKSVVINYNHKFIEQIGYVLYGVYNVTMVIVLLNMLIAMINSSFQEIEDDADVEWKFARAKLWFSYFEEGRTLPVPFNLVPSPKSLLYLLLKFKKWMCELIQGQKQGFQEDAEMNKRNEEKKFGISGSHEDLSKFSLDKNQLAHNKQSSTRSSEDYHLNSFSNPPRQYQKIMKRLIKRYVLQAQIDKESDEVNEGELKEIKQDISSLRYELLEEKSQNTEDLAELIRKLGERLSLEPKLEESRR", "assay": "single-channel outside-out recording, mTRPC6 N701Q", "type": "cell-based", "settings": "100 μM agonist, −60 mV", "in_short": "(§1)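 Excised outside-out or inside-out patches (macro-patch or single-channel) from transfected HEK293 cells, 24–48 h post-transfection, 23 °C. Polished borosilicate pipettes of 8–12 MΩ; holding potential −60 mV. Same solutions as whole-cell recordings (CsCl-based internal, 400 nM free Ca2+, pH 7.2; NaCl-based external, pH 7.4). Sampled at 50 kHz, 2 kHz filter, low-pass 300 Hz; unitary current and conductance measured.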"}, "hTRPC6 mutant ^hE672C": {"target": "hTRPC6 mutant ^hE672C (Homo sapiens, UniProt Q9Y210, E672C)", "sequence (Q9Y210 whole entry E672C)": "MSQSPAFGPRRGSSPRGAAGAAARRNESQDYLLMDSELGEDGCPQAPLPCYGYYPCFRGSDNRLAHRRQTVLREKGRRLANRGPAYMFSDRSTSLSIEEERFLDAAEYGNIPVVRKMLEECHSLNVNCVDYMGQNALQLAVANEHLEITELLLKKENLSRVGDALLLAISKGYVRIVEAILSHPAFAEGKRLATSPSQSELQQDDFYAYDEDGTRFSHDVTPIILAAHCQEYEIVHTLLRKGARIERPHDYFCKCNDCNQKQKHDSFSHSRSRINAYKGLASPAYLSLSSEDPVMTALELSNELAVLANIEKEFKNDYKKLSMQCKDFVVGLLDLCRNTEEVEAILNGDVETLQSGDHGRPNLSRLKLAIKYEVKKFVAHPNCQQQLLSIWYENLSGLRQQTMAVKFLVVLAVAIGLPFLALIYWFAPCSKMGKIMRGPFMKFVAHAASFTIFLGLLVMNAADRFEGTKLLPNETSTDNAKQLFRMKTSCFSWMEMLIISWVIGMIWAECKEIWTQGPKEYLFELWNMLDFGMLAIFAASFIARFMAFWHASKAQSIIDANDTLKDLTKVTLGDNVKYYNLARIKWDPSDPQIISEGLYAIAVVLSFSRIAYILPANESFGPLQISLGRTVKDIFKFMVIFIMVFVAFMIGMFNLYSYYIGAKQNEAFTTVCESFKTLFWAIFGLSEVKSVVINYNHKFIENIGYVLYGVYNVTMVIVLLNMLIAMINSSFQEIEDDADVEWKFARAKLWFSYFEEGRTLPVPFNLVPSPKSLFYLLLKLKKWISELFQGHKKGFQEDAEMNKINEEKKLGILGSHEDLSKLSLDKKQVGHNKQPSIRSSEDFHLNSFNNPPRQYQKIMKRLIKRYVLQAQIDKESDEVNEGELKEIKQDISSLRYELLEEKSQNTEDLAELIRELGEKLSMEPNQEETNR", "assay": "whole-cell patch-clamp, hTRPC6 mutant E672C", "type": "cell-based"}, "mTRPC6 mutant ^mV687L": {"test_system": "mTRPC6 mutant ^mV687L", "assay": "whole-cell patch-clamp, mTRPC6 mutant V687L", "type": "cell-based, mouse", "settings": "^mV687L (S3 pocket)", "in_short": "(§2)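 Transiently transfected HEK293 cells expressing mouse or human TRPC6 WT, or sequence-verified mouse point mutants, recorded 24–48 h post-transfection. Conventional whole-cell clamp at −60 mV and 23 °C, gap-free; test compound applied by Y-tube. Pipette: CsCl/HEPES/BAPTA, 400 nM free Ca2+, pH 7.2. Bath: NaCl-based, 2 mM CaCl2, pH 7.4. EC50 from Hill fit of concentration–current data. Mutant screen used current ratios (10/5 μM or 3/1 μM). At least 3 transfection batches.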"}, "mTRPC6 mutant ^mK688R": {"test_system": "mTRPC6 mutant ^mK688R", "assay": "whole-cell patch-clamp, mTRPC6 mutant K688R", "type": "cell-based, mouse", "settings": "^mK688R (S3 pocket)", "in_short": "as §2"}, "mTRPC6 mutant ^mE671C": {"target": "T1, mTRPC6 mutant ^mE671C (Mus musculus, UniProt Q61143, E671C)", "T1 sequence (Q61143 1-930 E671C)": "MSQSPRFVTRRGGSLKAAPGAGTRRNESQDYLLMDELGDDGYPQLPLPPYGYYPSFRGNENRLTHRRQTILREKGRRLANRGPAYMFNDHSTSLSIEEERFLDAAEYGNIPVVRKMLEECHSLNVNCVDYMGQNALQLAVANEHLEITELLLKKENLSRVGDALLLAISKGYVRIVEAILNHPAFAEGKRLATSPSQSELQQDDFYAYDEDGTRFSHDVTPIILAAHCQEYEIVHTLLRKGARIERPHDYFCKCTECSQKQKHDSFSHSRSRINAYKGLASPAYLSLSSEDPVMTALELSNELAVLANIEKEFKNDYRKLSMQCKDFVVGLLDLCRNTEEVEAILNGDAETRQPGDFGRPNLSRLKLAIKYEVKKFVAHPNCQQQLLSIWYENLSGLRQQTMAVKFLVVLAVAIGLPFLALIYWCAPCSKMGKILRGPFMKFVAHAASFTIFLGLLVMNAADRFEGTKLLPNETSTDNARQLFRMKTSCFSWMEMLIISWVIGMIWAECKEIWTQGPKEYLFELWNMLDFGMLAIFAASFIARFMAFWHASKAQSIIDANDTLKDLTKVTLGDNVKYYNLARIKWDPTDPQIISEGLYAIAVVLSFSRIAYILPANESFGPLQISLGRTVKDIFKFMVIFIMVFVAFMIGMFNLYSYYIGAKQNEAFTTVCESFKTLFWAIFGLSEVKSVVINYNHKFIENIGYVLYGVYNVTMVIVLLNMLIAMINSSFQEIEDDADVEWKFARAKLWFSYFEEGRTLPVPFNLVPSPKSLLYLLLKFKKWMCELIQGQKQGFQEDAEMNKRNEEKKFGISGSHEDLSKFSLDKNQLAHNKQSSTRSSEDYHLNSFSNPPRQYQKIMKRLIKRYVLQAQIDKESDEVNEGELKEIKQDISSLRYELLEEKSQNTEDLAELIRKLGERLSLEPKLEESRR", "assay": "whole-cell patch-clamp, mTRPC6 mutant E671C", "type": "cell-based", "in_short": "as §2"}, "TRPC6": {"target": "T2, TRPC6 (Mus musculus, UniProt Q61143)", "T2 sequence (Q61143 1-930)": "T1 sequence (Q61143 1-930 E671C) with C671E", "assay": "macro-patch recordings in outside-out and inside-out configurations", "type": "cell-based", "in_short": "as §1"}, "mTRPC6 mutant ^mF678W": {"target": "mTRPC6 mutant ^mF678W (Mus musculus, UniProt Q61143, F678W)", "sequence (Q61143 whole entry F678W)": "as the sequence (Q61143 whole entry N701Q) above, with F678W, Q701N counted along it", "assay": "whole-cell patch-clamp, mTRPC6 mutant F678W", "type": "cell-based", "settings": "saturated agonist", "in_short": "as §2"}, "mTRPC6 mutant ^mK675R": {"target": "mTRPC6 mutant ^mK675R (Mus musculus, UniProt Q61143, K675R)", "sequence (Q61143 whole entry K675R)": "as the sequence (Q61143 whole entry N701Q) above, with K675R, Q701N counted along it", "assay": "whole-cell patch-clamp, mTRPC6 mutant K675R", "type": "cell-based", "in_short": "as §2"}, "hTRPC6 mutant ^hY705W": {"target": "hTRPC6 mutant ^hY705W (Homo sapiens, UniProt Q9Y210, Y705W)", "sequence (Q9Y210 whole entry Y705W)": "as the sequence (Q9Y210 whole entry E672C) above, with C672E, Y705W counted along it", "assay": "whole-cell patch-clamp, hTRPC6 mutant Y705W", "type": "cell-based"}, "mTRPC6 mutant ^mV709A": {"target": "mTRPC6 mutant ^mV709A (Mus musculus, UniProt Q61143, V709A)", "sequence (Q61143 whole entry V709A)": "as the sequence (Q61143 whole entry N701Q) above, with Q701N, V709A counted along it", "assay": "whole-cell patch-clamp, mTRPC6 mutant V709A", "type": "cell-based", "in_short": "as §2"}},
  "note": "Numbering of substitutions follows the chain as printed.",
  "data": [
    {"smiles": "CCOC(=O)N1CCC(c2cc(O)n3nc(C)c(-c4ccc(F)cc4)c3n2)CC1", "note": "[M085, Ethyl 4-(3-(4-fluorophenyl)-7-hydroxy-2-methylpyrazolo[1,5-a]pyrimidin-5-yl)piperidine-1-carboxylate]", "values": [
      {"measurement": "unit current", "setting": "mTRPC6^N701Q", "result": "about 1.1 pA"},
      {"measurement": "EC50", "setting": "hTRPC6 mutant ^hE672C", "result": "50.2 ± 6.65", "unit": "µM"},
      {"measurement": "ratio of M085 activation current I10 μM/I5 μM", "setting": "mTRPC6 mutant ^mV687L", "result": "1.13 ± 0.26"},
      {"measurement": "ratio of M085 activation current I10 μM/I5 μM", "setting": "mTRPC6 mutant ^mK688R", "result": "1.80 ± 0.22"},
      {"measurement": "EC50", "setting": "mTRPC6 mutant ^mE671C", "result": "23.3 ± 6.86", "unit": "µM"},
      {"measurement": "ratio of M085 activation current I10 μM/I5 μM", "setting": "mTRPC6 mutant ^mE671C; ^mE671C (S2 pocket)", "result": "4.16 ± 0.87"},
      {"measurement": "Imax (maximal current density)", "setting": "mTRPC6 mutant ^mE671C; ^mE671C, 100 μM agonist", "result": "24.09 ± 4.53", "unit": "pA/pF"},
      {"measurement": "agonist-mediated activation after DTNB treatment", "setting": "mTRPC6 mutant ^mE671C; mTRPC6^E671C, DTNB 2 mM", "result": "completely inhibited"},
      {"measurement": "agonist current after DTT removal of TNB moiety", "setting": "mTRPC6 mutant ^mE671C; mTRPC6^E671C, after DTNB then DTT 10 mM", "result": "partially “recovered”"},
      {"measurement": "current in inside-out configuration", "setting": "TRPC6; 100 μM agonist, inside-out macro-patch", "result": "no currents were recorded"},
      {"measurement": "current in outside-out configuration", "setting": "TRPC6; 100 μM agonist, outside-out macro-patch", "result": "could be recorded"},
      {"measurement": "cell membrane permeability", "setting": "TRPC6; implied from inside-out/outside-out recordings", "result": "relatively low"},
      {"measurement": "agonist-induced current (channel function)", "setting": "mTRPC6 mutant ^mF678W", "result": "complete loss of function"},
      {"measurement": "EC50", "setting": "mTRPC6 mutant ^mK675R", "result": "6.9 ± 2.36", "unit": "µM"},
      {"measurement": "Imax (maximal current density)", "setting": "mTRPC6 mutant ^mK675R; ^mK675R, 100 μM agonist", "result": "8.26 ± 0.62", "unit": "pA/pF"},
      {"measurement": "EC50", "setting": "hTRPC6 mutant ^hY705W", "result": "35.3 ± 6.15", "unit": "µM"},
      {"measurement": "EC50", "setting": "mTRPC6 mutant ^mV709A", "result": "6.95 ± 2.13", "unit": "µM"}
    ]}
  ]
}
